Measured values published in ChEMBL document CHEMBL3232763, “Synthesis of 6-cinnamoyl-2H-benzo[b][1,4]oxazin-3(4H)-ones and their effects on A549 lung cancer cell growth” (Eur J Med Chem, 2014).
Activity calls are given as the source filed them. The rule behind the calls is not given here.

Columns and labels:
A549 [1] = assay: Cytotoxicity against human A549 cells assessed as change in cell morphology at 5 uM after 48 hrs by phase contrast microscopic analysis; assay type: functional, cell-based
In short: (§1)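 A549 cells (RPMI-1640, 10% bovine calf serum, 37 °C, 5% CO2) treated with compound at 5 µM or 0.1% DMSO control for 24 h or 48 h; morphology and cell density inspected by phase contrast microscopy.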

A549 [2] = assay: Induction of apoptosis in human A549 cells assessed as chromatin condensation at 5 uM measured at 48 hrs by Hoechst 33258 staining-based fluorescence microscopic analysis; assay type: functional, cell-based
In short: (§2)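 After 48 h with 5 µM compound or 0.1% DMSO, A549 cells in 24-well plates stained with 10 µg/ml Hoechst 33258 for 30 min at 37 °C, washed twice with PBS, and nuclei examined by fluorescence microscopy for chromatin condensation and apoptotic bodies.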

A549 [3] = assay: Cell cycle arrest in human A549 cells assessed as accumulation at S phase at 5 uM after 48 hrs by propidium iodide staining-based flow cytometric analysis (reference value: 39.68%); assay type: functional
A549 [4] = assay: Induction of autophagy in human A549 cells assessed as effect on LC3-2 protein expression at 5 uM after 48 hrs by Western blot analysis; assay type: functional, cell-based
In short: (§3)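 Cells treated 48 h at 5 µM, washed with ice-cold PBS, lysed, protein quantified by Bradford; SDS electrophoresis, PVDF transfer, blocking in 5% milk/PBST; probed overnight at 4 °C with rabbit anti-human LC3b and GAPDH antibodies, HRP secondaries, film detection; LC3-II band density normalised to loading control.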

A549 [5] = assay: Cytotoxicity against human A549 cells assessed as growth inhibition measured at 48 hrs by SRB assay; assay type: functional, cell-based; settings: for IC50: A549, 48 h
In short: (§4)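 Sulforhodamine B assay: A549 cells seeded in 96-well plates, exposed 48 h to 1, 5 or 10 µM or 0.1% DMSO; survival expressed relative to DMSO-treated cells; triplicate assays, mean ± SE (n = 3); IC50 at 48 h derived.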

A549 [6] = assay: Cell cycle arrest in human A549 cells assessed as accumulation at G1 phase at 5 uM after 48 hrs by propidium iodide staining-based flow cytometric analysis (reference value: 50.70%); assay type: functional
A549 [7] = assay: Induction of necrosis in human A549 cells at 10 uM after 48 hrs by LDH release assay; assay type: functional, cell-based
In short: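 LDH level measured in A549 cells after 48 h with 10 µM compound or untreated control, using a commercial kit per manufacturer's instructions; mean ± SE, n = 3.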

A549 [8] = assay: Cytotoxicity against human A549 cells assessed as decrease in cell density at 5 uM after 24 to 48 hrs by phase contrast microscopic analysis; assay type: functional, cell-based; in short: as §1
A549 [9] = assay: Cell cycle arrest in human A549 cells assessed as accumulation at G2 phase at 5 uM after 48 hrs by propidium iodide staining-based flow cytometric analysis (reference value: 9.63%); assay type: functional
A549 [10] = assay: Induction of apoptosis in human A549 cells assessed as increase in apoptotic bodies formation at 5 uM measured at 48 hrs by Hoechst 33258 staining-based fluorescence microscopic analysis; assay type: functional, cell-based; in short: as §2
A549 [11] = assay: Induction of autophagy in human A549 cells assessed as increase in acidic vesicles accumulation at 5 uM after 48 hrs by acridine orange staining-based fluorescence microscopic analysis; assay type: functional, cell-based
In short: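 A549 cells treated 48 h at 5 µM, then stained with acridine orange (5 µg/ml) for 1 min at room temperature, washed twice with PBS, and acidic vesicles viewed by fluorescence microscopy (200×).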

A549 [12] = assay: Induction of autophagy in human A549 cells assessed as upregulation of LC3-2 protein expression at 5 uM after 48 hrs by Western blot analysis; assay type: functional, cell-based; in short: as §3
A549 [13] = assay: Cytotoxicity against human A549 cells assessed as inhibition of cell viability at 10 uM after 48 hrs by SRB assay relative to control; assay type: functional; in short: as §4

| Compound | Activity (A549 [1]) | Activity (A549 [2]) | Activity (A549 [3]) [%] | Activity (A549 [4]) | growth inhibition (GI) (A549 [5]) | IC50 (A549 [5]) [µM] | Activity (A549 [6]) [%] | Activity (A549 [7]) | Activity (A549 [8]) | Activity (A549 [9]) [%] | Activity (A549 [10]) | Activity (A549 [11]) | Activity (A549 [12]) | Activity (A549 [13]) [%] |
| --- | --- | --- | --- | --- | --- | --- | --- | --- | --- | --- | --- | --- | --- | --- |
| O=C1COc2ccc(C(=O)/C=C/c3ccc(Cl)cc3)cc2N1 | inactive |  |  |  |  |  |  |  |  |  |  |  |  |  |
| O=C1COc2ccc(C(=O)/C=C/c3ccc4c(c3)OCO4)cc2N1 | inactive | inactive | 26.3 | inactive | Dose-dependent effect | 16.3 | 63.37 | inactive | Active | 10.33 | inactive | inactive |  |  |
| COc1cc(/C=C/C(=O)c2ccc3c(c2)NC(=O)CO3)cc(OC)c1 | inactive | inactive | 9.25 |  | Dose-dependent effect | 3.29 | 75.46 | inactive | Active | 15.29 | inactive | Active | Active | 24 |
| O=C1COc2ccc(C(=O)/C=C/c3ccc(OCc4ccccc4)cc3)cc2N1 | inactive |  |  |  |  |  |  |  |  |  |  |  |  |  |
| COc1ccc(/C=C/C(=O)c2ccc3c(c2)NC(=O)CO3)c(OC)c1 | inactive | inactive | 30.59 |  | Dose-dependent effect | 6.49 | 57.92 | inactive | Active | 11.5 | inactive | Active | Active |  |
| O=c1[nH]cc(F)c(=O)[nH]1 [FLUOROURACIL] |  |  |  |  |  | 0.98 |  |  |  |  |  |  |  |  |
| O=C1COc2ccc(C(=O)/C=C/c3ccccc3)cc2N1 | inactive | inactive | 32.08 |  | Dose-dependent effect | 5.46 | 55.27 | inactive | Active | 12.66 | inactive | inactive | inactive |  |
| O=C1COc2ccc(C(=O)/C=C/c3ccc4ccccc4c3)cc2N1 | inactive |  |  |  |  |  |  |  |  |  |  |  |  |  |
